Measurements taken from ChEMBL document CHEMBL4387722.

Tests used:
[1] = molecular target: T1, Phosphotyrosine protein phosphatase (Mycobacterium tuberculosis, UniProt A0A045ISB3); experiment: Inhibition of Mycobacterium tuberculosis His-tagged PtpB expressed in Escherichia coli Rosetta 2 (DE3) using pNPP as substrate after 30 mins by spectrophotometric method
T1 sequence (A0A045ISB3 whole entry): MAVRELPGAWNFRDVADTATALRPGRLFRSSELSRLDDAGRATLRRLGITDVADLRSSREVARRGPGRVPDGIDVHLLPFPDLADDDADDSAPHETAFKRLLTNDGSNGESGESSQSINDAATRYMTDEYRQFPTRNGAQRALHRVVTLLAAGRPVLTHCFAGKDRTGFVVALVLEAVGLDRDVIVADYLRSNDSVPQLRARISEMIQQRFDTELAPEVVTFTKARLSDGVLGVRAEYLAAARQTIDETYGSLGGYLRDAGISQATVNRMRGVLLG

[2] = molecular target: T2, Tyrosine-protein phosphatase non-receptor type 1 (Homo sapiens, UniProt P18031); experiment: Inhibition of human PTPN1 expressed in Escherichia coli Rosetta 2 (DE3) using pNPP as substrate after 45 mins by spectrophotometric method
T2 sequence (P18031 whole entry): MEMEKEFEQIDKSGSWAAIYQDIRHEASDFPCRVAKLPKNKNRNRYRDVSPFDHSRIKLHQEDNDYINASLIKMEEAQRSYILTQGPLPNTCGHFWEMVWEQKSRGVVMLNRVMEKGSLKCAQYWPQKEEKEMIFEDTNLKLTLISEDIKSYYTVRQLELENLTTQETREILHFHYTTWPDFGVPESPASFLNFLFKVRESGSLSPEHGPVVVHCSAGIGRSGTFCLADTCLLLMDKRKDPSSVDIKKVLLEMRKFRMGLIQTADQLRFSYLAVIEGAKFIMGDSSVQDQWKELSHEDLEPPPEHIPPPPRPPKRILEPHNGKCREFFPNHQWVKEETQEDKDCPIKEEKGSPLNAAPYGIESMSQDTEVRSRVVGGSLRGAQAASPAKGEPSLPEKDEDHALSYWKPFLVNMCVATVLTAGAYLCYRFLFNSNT

[3] = molecular target: T3, Tyrosine-protein phosphatase non-receptor type 2 (Homo sapiens, UniProt P17706); experiment: Inhibition of human PTPN2 expressed in Escherichia coli Rosetta 2 (DE3) using pNPP as substrate after 45 mins by spectrophotometric method
T3 sequence (P17706 whole entry): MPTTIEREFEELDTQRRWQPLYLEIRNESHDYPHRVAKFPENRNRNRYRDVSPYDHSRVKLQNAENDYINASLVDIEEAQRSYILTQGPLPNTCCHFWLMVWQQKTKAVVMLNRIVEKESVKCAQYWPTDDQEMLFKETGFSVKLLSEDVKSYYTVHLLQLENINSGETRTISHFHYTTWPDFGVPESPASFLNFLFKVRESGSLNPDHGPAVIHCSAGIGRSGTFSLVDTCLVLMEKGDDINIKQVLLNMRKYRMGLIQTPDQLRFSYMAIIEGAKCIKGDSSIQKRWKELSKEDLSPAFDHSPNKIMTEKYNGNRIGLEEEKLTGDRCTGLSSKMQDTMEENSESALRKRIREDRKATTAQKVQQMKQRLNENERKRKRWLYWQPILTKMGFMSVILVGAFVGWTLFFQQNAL

[4] = molecular target: T4, Tyrosine-protein phosphatase non-receptor type 5 (Homo sapiens, UniProt P54829); experiment: Inhibition of human PTPN5 expressed in Escherichia coli Rosetta 2 (DE3) using pNPP as substrate after 45 mins by spectrophotometric method
T4 sequence (P54829 whole entry): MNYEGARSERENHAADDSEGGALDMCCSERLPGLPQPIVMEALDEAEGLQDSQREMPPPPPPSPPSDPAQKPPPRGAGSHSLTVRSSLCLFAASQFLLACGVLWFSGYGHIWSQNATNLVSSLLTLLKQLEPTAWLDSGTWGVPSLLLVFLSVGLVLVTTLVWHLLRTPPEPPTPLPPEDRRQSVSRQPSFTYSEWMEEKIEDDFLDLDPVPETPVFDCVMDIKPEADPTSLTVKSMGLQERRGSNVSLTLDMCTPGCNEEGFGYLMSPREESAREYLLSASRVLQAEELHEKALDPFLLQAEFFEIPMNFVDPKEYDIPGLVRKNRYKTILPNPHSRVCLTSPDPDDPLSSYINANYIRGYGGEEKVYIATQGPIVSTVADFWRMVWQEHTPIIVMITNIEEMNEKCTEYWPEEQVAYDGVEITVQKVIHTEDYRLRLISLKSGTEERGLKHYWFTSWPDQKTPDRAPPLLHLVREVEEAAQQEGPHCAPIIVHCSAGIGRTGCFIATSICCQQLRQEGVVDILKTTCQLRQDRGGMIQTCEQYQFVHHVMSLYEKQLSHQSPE

[5] = test system: Mycobacterium tuberculosis; experiment: Antitubercular activity against Mycobacterium tuberculosis H37Rv after 5 days at 200 uM relative to control; format: functional; conditions: 120 h
Outline: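 M. tuberculosis grown in liquid culture with compound at a fixed 200 μM for 5 days. Growth inhibition expressed as percent of control.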

[6] = test system: Mycobacterium tuberculosis; experiment: Antitubercular activity against Mycobacterium tuberculosis H37Rv after 5 days; format: functional, organism-based; conditions: 120 h
[7] = Inhibition of refolded rhodanese (unknown origin) preincubated with Escherichia coli GroEL/GroES for 60 mins by measuring rhodanese enzyme activity followed by compound addition by Fe(SCN)3 dye based spectrometric analysis; parameters: species or system Homo sapiens
[8] = molecular target: T5, Malate dehydrogenase, mitochondrial (Sus scrofa, UniProt P00346); experiment: Inhibition of refolded pig heart mitochondrial MDH preincubated with Escherichia coli GroEL/GroES for 45 mins using sodium mesoxalate as substrate followed by compound addition and measured after 20 to 30 mins by spectrometric analysis
T5 sequence (P00346 whole entry): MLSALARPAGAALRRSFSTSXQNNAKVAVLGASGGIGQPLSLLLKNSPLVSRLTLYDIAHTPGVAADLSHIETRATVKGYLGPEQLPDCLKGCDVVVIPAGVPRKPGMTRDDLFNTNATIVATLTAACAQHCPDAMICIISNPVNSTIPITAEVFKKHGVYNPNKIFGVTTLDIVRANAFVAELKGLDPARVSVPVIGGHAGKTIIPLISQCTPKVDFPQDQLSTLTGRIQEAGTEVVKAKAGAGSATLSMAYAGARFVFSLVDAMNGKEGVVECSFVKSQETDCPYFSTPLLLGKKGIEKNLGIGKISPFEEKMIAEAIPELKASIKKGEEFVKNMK

[9] = molecular target: HSP60/HSP10 (Homo sapiens, UniProt P10809); experiment: Inhibition of human HSP60 expressed in Escherichia coli Rosetta 2(DE3)/human HSP10 expressed in Escherichia coli Rosetta 2(DE3) pLysS cells assessed as reduction in HSP60/HSP10-mediated denatured pig heart mitochondrial MDH refolding by measuring MDH enzyme activity using sodium mesoxalate as substrate after 40 to 60 mins by spectrometric analysis
[10] = Cytotoxicity against human THLE3 cells assessed as reduction in cell viability after 48 hrs by Alamar blue assay; format: cell-based
Outline: (§1)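 Alamar Blue viability read-out. Human liver (THLE-3) and kidney (HEK 293) cells incubated with compound for 48 h. Tested in dose-response to derive CC50.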

[11] = Cytotoxicity against human HEK293 cells assessed as reduction in cell viability after 48 hrs by Alamar blue assay; format: cell-based; outline: as §1

Chain of HSP60/HSP10 (P10809 whole entry): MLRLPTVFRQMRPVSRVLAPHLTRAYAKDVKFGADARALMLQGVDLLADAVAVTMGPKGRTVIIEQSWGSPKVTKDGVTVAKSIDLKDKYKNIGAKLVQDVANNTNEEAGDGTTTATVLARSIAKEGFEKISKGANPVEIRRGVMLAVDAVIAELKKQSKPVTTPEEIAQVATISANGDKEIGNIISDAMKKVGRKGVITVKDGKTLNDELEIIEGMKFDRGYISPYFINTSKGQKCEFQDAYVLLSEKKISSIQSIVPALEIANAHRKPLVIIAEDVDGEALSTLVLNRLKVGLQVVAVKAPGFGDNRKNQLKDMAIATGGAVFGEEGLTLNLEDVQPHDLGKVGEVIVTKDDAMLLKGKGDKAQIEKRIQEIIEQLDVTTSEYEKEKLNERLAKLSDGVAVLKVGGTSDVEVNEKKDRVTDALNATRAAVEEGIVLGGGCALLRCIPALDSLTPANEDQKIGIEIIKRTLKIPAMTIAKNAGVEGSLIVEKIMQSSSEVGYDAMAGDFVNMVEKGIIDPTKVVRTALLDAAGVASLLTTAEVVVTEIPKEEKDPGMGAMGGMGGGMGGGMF
Chain of HSP60/HSP10 (P61604 whole entry, further chain): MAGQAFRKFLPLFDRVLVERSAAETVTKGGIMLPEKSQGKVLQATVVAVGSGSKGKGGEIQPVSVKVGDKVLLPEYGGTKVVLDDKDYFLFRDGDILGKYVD

Row | SMILES | IC50 [1] [µM] | IC50 [2] [µM] | IC50 [3] [µM] | IC50 [4] [µM] | inhibition at 200 µM [5] [%] | EC50 [6] [µM] | IC50 [7] [µM] | IC50 [8] [µM] | IC50 [9] [µM] | CC50 at 48 h [10] [µM] | CC50 at 48 h [11] [µM]
1 | CS(=O)(=O)Nc1ccc2oc(-c3ccc(NS(=O)(=O)c4ccc(Cl)s4)cc3)nc2c1 | 46 | 73 | > 100 | > 100 | 85 | 104 |  |  |  |  | 
2 | O=S(=O)(Nc1ccc2oc(-c3ccccc3)nc2c1)c1ccc(O)cc1 | 97 | 92 | > 100 | 84 | 9 |  | > 100 | > 63 | 88 | > 100 | > 100
3 | CS(=O)(=O)Nc1ccc2oc(-c3ccccc3)nc2c1 | > 100 | > 100 | > 100 | > 100 | 6 |  | > 100 | > 63 | > 100 | > 100 | > 100
4 | O=S(=O)(Nc1ccc2oc(-c3ccccc3)nc2c1)c1ccc(F)c(C(F)(F)F)c1 | 46 | 76 | 39 | 26 | 23 |  | > 100 | > 63 | 69 | 55 | > 100
5 | COc1ccccc1S(=O)(=O)Nc1ccc(-c2nc3ccccc3o2)cc1 | 59 | 54 | 53 | 44 | 0 |  | > 100 | > 63 | > 100 | > 100 | > 100
6 | O=S(=O)(Nc1ccc2oc(-c3ccccc3)nc2c1)c1cccc(Cl)c1 | > 100 | 88 | 51 | > 100 | 45 |  | > 100 | > 63 | > 100 | 45 | 70
7 | O=S(=O)(Nc1ccc2oc(-c3ccccc3)nc2c1)c1ccccc1O | 98 | 76 | > 100 | 68 | 18 |  | > 100 | > 63 | 85 | 32 | 33
8 | O=[N+]([O-])c1cccc(S(=O)(=O)Nc2ccc(-c3nc4cc(NS(=O)(=O)c5cccc([N+](=O)[O-])c5)ccc4o3)cc2)c1 | 9.1 | 14 | 29 | 24 | 0 |  |  |  |  |  | 
9 | O=S(=O)(Nc1ccc2oc(-c3ccc(NS(=O)(=O)c4ccc(Cl)s4)cc3)nc2c1)c1ccc(F)c(C(F)(F)F)c1 | 5.7 | 11 | 20 | 14 | 0 |  |  |  |  |  | 
10 | O=S(=O)(Nc1ccc2oc(-c3ccc(NS(=O)(=O)c4ccc(Cl)s4)cc3)nc2c1)c1ccc(Br)cc1 | 4.1 | 6.9 | 14 | 12 | 28 |  |  |  |  |  | 
11 | O=[N+]([O-])c1ccccc1S(=O)(=O)Nc1ccc(-c2nc3cc(NS(=O)(=O)c4ccccc4[N+](=O)[O-])ccc3o2)cc1 | 10 | 28 | 28 | 29 | 39 |  |  |  |  |  | 
12 | O=C(O)c1cccc(S(=O)(=O)Nc2ccc(-c3nc4cc(NS(=O)(=O)c5cccc(C(=O)O)c5)ccc4o3)cc2)c1 | 9.9 | > 100 | > 100 | > 100 | 7 |  |  |  |  |  | 
13 | CCCS(=O)(=O)Nc1ccc(-c2nc3cc(NS(=O)(=O)CCC)ccc3o2)cc1 | > 100 | > 100 | > 100 | 83 | 13 |  |  |  |  |  | 
14 | COc1ccc(S(=O)(=O)Nc2ccc(-c3nc4cc(NS(=O)(=O)c5ccc(Cl)s5)ccc4o3)cc2)cc1 | 11 | 11 | 16 | 16 | 25 |  |  |  |  |  | 
